# High-throughput results from PubChem BioAssay.
# APOBEC3A inh: APOBEC3A ssDNA deaminase inhibitors, primary screen, selectivity assay for APOBEC3G inhibitor project, biochemical, FAM/TAMRA oligo cleavage fluorescence; inhibition, % at 20 µM; DNA dC->dU-editing enzyme APOBEC-3A (Homo sapiens), P31941; recombinant A3A, FAM/TAMRA ssDNA deamination fluorescence; 330,000 tested, 0.41% active;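 active = at least 40% inhibition at 20 µM here, with at most 30% in a related deaminase screen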;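 also: plate controls were A3A with DMSO for no effect and wells lacking A3A enzyme for full effect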
# Target sequence (P31941 whole entry, looked up): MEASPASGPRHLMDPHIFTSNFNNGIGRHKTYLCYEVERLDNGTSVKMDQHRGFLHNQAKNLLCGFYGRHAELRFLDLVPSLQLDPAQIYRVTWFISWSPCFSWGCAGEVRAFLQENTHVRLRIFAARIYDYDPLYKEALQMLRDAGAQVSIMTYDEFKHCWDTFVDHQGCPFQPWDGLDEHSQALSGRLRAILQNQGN
# FN deposition inh: inhibitors of fibronectin matrix deposition, primary screen, AH1F cells, Alexa488-fibronectin fluorescence, plate reader; AID 743247, 2014; 350,000 tested, 0.086% active; inhibition, % at 12.6 µM; AH1F fibroblasts, overnight;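 active = mean inhibition across replicates of 30% or more, regardless of how many single replicates reach that level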;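 also: positive control wells lacked labelled fibronectin entirely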
#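 material = AH1F fibroblast monolayer depositing Alexa488-labelled fibronectin into matrix | amount = 10000 AH1F cells/well | buffer or medium = DMEM plus 2% serum, read in PBS | incubation = 1 h cell adhesion before compound, then overnight fibronectin incubation | detection = fluorescence at 485 nm excitation, 525 nm emission | evaluation = percent inhibition as loss of matrix-bound fibronectin fluorescence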
# APOBEC3G inh: APOBEC3G DNA deaminase inhibitors, primary screen, biochemical, fluorescence, single-stranded DNA substrate, uHTS; DNA dC->dU-editing enzyme APOBEC-3G (Homo sapiens), Q9HC16; recombinant A3G, ssDNA deamination FAM/TAMRA fluorescence; inhibition, % at 20 µM; 330,000 tested, 0.28% active; AID 493012, 2011;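 active = inhibition of at least 40% at 20 µM, with no more than 30% in the related APOBEC3A deaminase screen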;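 also: plate controls were DMSO wells with A3G for no effect and wells lacking A3G enzyme for full effect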
# Target sequence (Q9HC16 whole entry, looked up): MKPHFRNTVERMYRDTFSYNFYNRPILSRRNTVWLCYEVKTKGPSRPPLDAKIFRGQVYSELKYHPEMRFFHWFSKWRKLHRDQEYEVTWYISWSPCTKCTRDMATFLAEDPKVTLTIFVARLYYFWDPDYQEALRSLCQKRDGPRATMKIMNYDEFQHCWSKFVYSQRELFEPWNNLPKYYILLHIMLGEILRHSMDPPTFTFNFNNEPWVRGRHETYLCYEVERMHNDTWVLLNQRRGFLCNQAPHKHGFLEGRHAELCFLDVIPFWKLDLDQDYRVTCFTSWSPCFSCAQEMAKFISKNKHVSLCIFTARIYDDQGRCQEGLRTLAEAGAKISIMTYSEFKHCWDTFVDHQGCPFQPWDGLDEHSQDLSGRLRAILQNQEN
# ABHD5 PLIN5 PPI: ABHD5-PLIN5 interaction inhibitors, primary screen, cell lysate, split luciferase complementation, luminescence. inhibition, % at 4 µM. Perilipin-5 (Homo sapiens) + 1-acylglycerol-3-phosphate O-acyltransferase ABHD5 (Homo …. 360,000 tested, 0.78% active. Split G. princeps luciferase complementation, 4 h;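 active = inhibition above the mean inhibition across every tested compound plus 3 SD, cut at about 22% in these data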;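 also: 0% = DMSO only wells and the 100% control is not disclosed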
# ABHD5 PLIN5 conf: ABHD5-PLIN5 interaction inhibitors, confirmation, biochemical, luminescence; shares compounds with ABHD5 PLIN5 PPI; inhibition, % at 4 µM; 2,200 tested, 67% active; AID 651612, 2012; in the data active = inhibition above about 23%;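 also: 0% = DMSO vehicle wells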
# HNF4 split-luc: HNF4 dimerization inhibitors, counter-screen for ABHD5-PLIN5 interaction inhibitor project, biochemical, split-luciferase complementation, luminescence | shares compounds with ABHD5 PLIN5 PPI | inhibition, % at 4 µM | 2,200 tested, 77% active | AID 651674, 2012;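 active = mean inhibition across replicate wells exceeding the computed hit threshold, cut at about 13% in these data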;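 also: light from luciferase halves that rejoin when HNF4 fusion proteins dimerize; 0% = DMSO only wells and the 100% control is not given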
# * hit, by the source's call; . = no result shown. An excerpt weighted towards active compounds, which were near 1.2% of everything screened.
SMILES,APOBEC3A inh,FN deposition inh,APOBEC3G inh,ABHD5 PLIN5 PPI,ABHD5 PLIN5 conf,HNF4 split-luc
C[C@@H]1CN([C@@H](C)CO)C(=O)c2cc(-c3ccccc3F)cnc2O[C@H]1CN(C)C(=O)CN(C)C,.,2,.,.,.,.
C[C@H](CO)N1C[C@H](C)[C@@H](CN(C)S(=O)(=O)c2cccs2)Oc2c(NC(=O)Cc3ccccc3)cccc2C1=O,-3,-7,-8,-4,.,.
Cc1ccc(-n2cc(-c3ccccc3)c3c(N4CCN(C)CC4)ncnc32)cc1,-2,4,-4,24*,11,1
COC(=O)C(=C/C(C)=C/c1cccnc1)C(=O)OC,3,-13,-3,34*,54*,53*
Cc1ccc(C2C3=C(CCCC3=O)N=C3c4ccccc4C(=O)C32)cc1 (configuration not stated),-5,-9,-4,33*,51*,55*
O=C1/C(=C\c2ccccc2)CN(C(=O)CCN2CCCCC2)C/C1=C/c1ccccc1,.,10,.,98*,103*,108*
CN1C(=O)c2cc(NS(=O)(=O)c3ccc(F)cc3)ccc2OC[C@H]2O[C@@H](CC(=O)Nc3cccc4ccccc34)CC[C@@H]21,.,6,.,.,.,.
CCCC(=O)Nc1ccc2c(c1)OC[C@@H](C)N(Cc1ccc(F)cc1)C[C@@H](C)[C@@H](OC)CN(C)C2=O,.,-22,.,.,.,.
Cc1cc(C)c2nc(NNC(=O)c3ccc(S(=O)(=O)N4CCCC(C)C4)cc3)sc2c1 (configuration not stated),-7,5,-11,23*,59*,.
CCNC(=O)c1cc2c(c(-c3cccc(-c4ccncc4)c3)n1)[C@H](CCO)N(S(=O)(=O)CC)C2,.,-21,.,.,.,.
Cc1ccccc1N1C(=O)CC(Sc2nnc(-c3ccccc3)o2)C1=O (configuration not stated),-14,.,0,35*,60*,98*
Cn1c(=O)c2c(ncn2CC(=O)N/N=C/C=C/c2ccco2)n(C)c1=O,12,9,8,31*,7,32*
COc1ccc(S(=O)(=O)Nc2ccc3c(c2)C(=O)N([C@H](C)CO)C[C@@H](C)[C@H](CN(C)S(=O)(=O)c2ccc(OC)cc2)OCCCC[C@@H](C)O3)cc1,.,1,.,.,.,.
Cc1ccc2nc3c(cc(C(=O)NCc4ccccc4)c(=N)n3CCCn3ccnc3)c(=O)n2c1,.,8,.,0,.,.
O=C(O)c1ccc(CSc2nc3ccccc3[nH]2)cc1,0,7,-6,-14,.,.
COc1cc(C)nc(NCc2ccccc2)n1,7,2,1,-4,.,.
CN(C)/C=C1\C(=O)Nc2ccccc21,-4,.,-6,-2,.,.
O=C(Nc1nc(-c2ccco2)c(-c2ccco2)s1)C1CCC1,15,-1,4,36*,13,46*
O=C1C(O)=C(O)C(=O)c2ccccc21,0,.,-2,42*,7,67*
CC1(CCc2ccccc2)NC(=S)N(c2ccccc2)N1 (configuration not stated),.,-2,.,1,.,.
CO[C@@H]1CN(C)C(=O)c2ccc(NC(=O)CC(F)(F)F)cc2OC[C@H](C)N(C(=O)C2CCCCC2)C[C@H]1C,.,-14,.,.,.,.
CC1=CC(C)(C)Nc2ccc(OC(=O)C(C)N3C(=O)c4ccccc4C3=O)cc21 (configuration not stated),4,-25,-2,58*,90*,24*
O=C(O)C[C@@H]1CC[C@H](NC(=O)c2ccncc2)[C@@H](CO)O1,.,11,.,.,.,.
CCCNC(=O)c1nnsc1S(=O)(=O)c1ccc(Cl)cc1,3,21,0,77*,80*,108*
COc1cccc(NC(=O)c2nc(S(C)(=O)=O)ncc2Cl)c1,-2,5,-5,53*,77*,102*
SMILES,APOBEC3A inh,FN deposition inh,APOBEC3G inh,ABHD5 PLIN5 PPI,ABHD5 PLIN5 conf,HNF4 split-luc
CO[C@@H]1CN(C)C(=O)c2cc(NS(C)(=O)=O)ccc2OC[C@H](C)N(Cc2ccccn2)C[C@H]1C,.,3,.,.,.,.
O=C(O)CCC(=O)Nc1ccc(SSc2ccc(NC(=O)CCC(=O)O)cc2)cc1,0,1,6,44*,47*,115*
O=C(Nc1ccc2c(c1)OCCO2)C(c1ccnc2ccccc12)n1c(=O)c(-c2ccco2)nc2ccccc21 (configuration not stated),.,9,.,50*,26*,7
O=[N+]([O-])c1ccc(/C=N/Nc2ccc3ccccc3c2)o1,4,10,7,28*,31*,17*
COC(=O)C[C@@H]1C[C@@H]2c3cc(NC(=O)Nc4ccc(C(F)(F)F)cc4)ccc3O[C@@H]2[C@@H](CO)O1,.,-10,.,.,.,.
CCCCC[C@@H](/C=C/C1C(=O)C=C[C@H]1C/C=C\CCCC(=O)OC)OC(C)=O (some centres not stated),.,4,.,28*,42*,63*
CC1=NN(c2ccccc2)C(=O)/C1=C/C=C/c1ccccc1,-1,5,-5,25*,98*,90*
C#CCN(C[C@@H]1[C@@H](OC(=O)NCc2ccccc2F)[C@@H](OC(=O)NCc2ccccc2F)Cn2c(=O)ccc(=O)n21)S(=O)(=O)c1ccc(C)cc1,.,2,.,40*,58*,27*
Cc1nn(CC(=O)Nc2ccccn2)c(C)c1[N+](=O)[O-],-7,.,-4,73*,2,-4
CCc1ccc(S(=O)(=O)/N=C2\C=CC(=O)c3ccccc32)cc1,-4,.,-9,.,.,.
COCC(=O)Nc1ccc2c(c1)OC[C@@H](C)N(CC1CCCCC1)C[C@@H](C)[C@H](OC)CN(C)C2=O,.,-1,.,.,.,.
CN1CCN(c2ccc(NC(=O)c3ccc([N+](=O)[O-])o3)cc2Cl)CC1,-2,8,-17,1,.,.
Cn1c(NCCN2CCCCC2)cc(=O)n(C)c1=O,-4,.,-6,28*,-1,3
Cc1cccc(NC(=O)Nc2ccc3c(c2)C(=O)N(C)[C@H]2CC[C@@H](CC(=O)NCc4ccccc4Cl)O[C@H]2CO3)c1,.,-2,.,.,.,.
COc1cc(C(CCN2CCCC(C)C2)c2c(OC)cc(OC)c3c(-c4ccccc4)cc(=O)oc23)cc(OC)c1OC (configuration not stated),2,.,0,27*,9,7
COC1=CC(=O)C=C(OC)C1=O,.,-1,.,79*,88*,105*
Cc1cc(N2CCN(C)CC2)nc2ccc(NC(=S)N3CCN(c4cccc(Cl)c4)CC3)cc12,1,2,-8,10,.,.
N#C/C(=C/c1ccc(N2CCCCC2)o1)C(=O)Nc1ccc(Cl)cc1,-31,-61,-70,9,.,.
